According to ChEMBL document CHEMBL1817572, “New, potent, selective, and short-acting peptidic V1a receptor agonists” (J Med Chem, 2011):
Bridge positions count the residues as written; N and C are the ends. Square brackets hold non-standard residues; d marks the D form. Peptide text beside a SMILES is read from it. Orn(iPr) = CC(C)NCCC[C@H](N)C(=O)O; Cha = N[C@@H](CC1CCCCC1)C(=O)O

How the values were obtained:
Rattus norvegicus = experiment: Vasoconstriction in Wistar rat assessed as assessed as decay in vasopressive duration of action at 60 nmol/kg, iv bolus measured over 10 sec interval; type: functional
Procedure, shortened: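 Fasted male Wistar rats (206–340 g) under isoflurane, then thiobutabarbital 150 mg/kg ip, ventilated, 37–38 °C, with carotid pressure and jugular dosing. Dibenamine 1.8 mg/rat iv pretreatment. Sequence: iv boluses (0.5 mL/kg) of heparinized vehicle, then two reference doses of 0.1 nmol/kg, then two test doses; one matches the reference diastolic pressure rise. Relative duration = reference decay rate / test decay rate; mean ± SEM.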

Oxytocin receptor = target: T1, Oxytocin receptor (Homo sapiens, UniProt P30559); experiment: Agonist activity at human OT receptor expressed in CHO-K1 cells by luciferase reporter gene assay; type: functional, cell-based
T1 sequence (P30559 whole entry): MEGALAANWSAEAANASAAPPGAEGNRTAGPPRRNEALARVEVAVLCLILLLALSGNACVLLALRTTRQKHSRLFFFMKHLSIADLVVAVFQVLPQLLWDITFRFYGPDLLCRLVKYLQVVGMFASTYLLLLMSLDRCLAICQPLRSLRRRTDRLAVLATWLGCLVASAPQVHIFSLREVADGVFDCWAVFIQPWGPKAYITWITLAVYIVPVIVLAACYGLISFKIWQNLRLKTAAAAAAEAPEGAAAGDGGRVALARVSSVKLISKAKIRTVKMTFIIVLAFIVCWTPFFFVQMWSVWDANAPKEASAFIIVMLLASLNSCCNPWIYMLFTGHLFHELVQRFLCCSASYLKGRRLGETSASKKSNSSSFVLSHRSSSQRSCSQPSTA

Homo sapiens [1] = organism: Homo sapiens; experiment: Selectivity ratio of EC50 for human vasopressin V1b receptor to EC50 for human vasopressin V1a receptor
Vasopressin V1b receptor = target: T2, Vasopressin V1b receptor (Homo sapiens, UniProt P47901); experiment: Agonist activity at recombinant human vasopressin V1b receptor expressed in Flp-In-293 cells by luciferase reporter gene assay; type: functional, cell-based; settings: read-out: EC50
T2 sequence (P47901 whole entry): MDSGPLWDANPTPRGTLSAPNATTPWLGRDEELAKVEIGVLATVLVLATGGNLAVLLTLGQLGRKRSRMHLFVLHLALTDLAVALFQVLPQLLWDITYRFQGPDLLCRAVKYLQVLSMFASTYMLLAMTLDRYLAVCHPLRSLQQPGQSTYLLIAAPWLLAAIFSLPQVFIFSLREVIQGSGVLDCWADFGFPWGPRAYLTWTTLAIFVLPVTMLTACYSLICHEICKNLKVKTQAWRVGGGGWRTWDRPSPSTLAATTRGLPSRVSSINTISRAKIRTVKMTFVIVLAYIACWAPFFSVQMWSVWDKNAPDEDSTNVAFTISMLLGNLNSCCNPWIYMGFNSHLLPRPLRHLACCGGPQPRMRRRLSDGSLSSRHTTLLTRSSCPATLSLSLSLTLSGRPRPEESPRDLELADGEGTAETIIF
Procedure, shortened: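 Reporter gene assays in HEK293 cells transiently cotransfected with V1a (human or rat) or human V2 receptor vector plus NFAT-luciferase (V1a) or CRE-luciferase (V2) reporter; V1b in Flp-In-293 stably expressing receptor, OT in CHO-K1 stably expressing receptor, both transiently transfected with NFAT-luciferase. Two days post-transfection, peptides added for 5 h at 37 °C, lysis with luciferin, luminescence read.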

Homo sapiens [2] = organism: Homo sapiens; experiment: Selectivity ratio of EC50 for human oxytocin receptor to EC50 for human vasopressin V1a receptor
[3] = target: Vasopressin V1a/V2 (Homo sapiens) (UniProt P30518+P37288); experiment: Selectivity ratio of EC50 for human vasopressin V2 receptor to EC50 for human vasopressin V1a receptor
Vasopressin V1a receptor [4] = target: Vasopressin V1a receptor (Rattus norvegicus, UniProt P30560); experiment: Agonist activity at recombinant rat vasopressin V1a receptor expressed in HEK293 cells by luciferase reporter gene assay; type: functional, cell-based; settings: read-out: EC50
Vasopressin V2 receptor = Vasopressin V2 receptor (Homo sapiens, UniProt P30518); experiment: Agonist activity at recombinant human vasopressin V2 receptor expressed in HEK293 cells by luciferase reporter gene assay; type: functional, cell-based; settings: read-out: EC50
Vasopressin V1a receptor [5] = target: Vasopressin V1a receptor (Homo sapiens, UniProt P37288); experiment: Agonist activity at recombinant human vasopressin V1a receptor expressed in HEK293 cells by luciferase reporter gene assay; type: functional, cell-based; settings: read-out: EC50
Sequence of Vasopressin V1a receptor (Homo sapiens, UniProt P37288) (P37288 whole entry): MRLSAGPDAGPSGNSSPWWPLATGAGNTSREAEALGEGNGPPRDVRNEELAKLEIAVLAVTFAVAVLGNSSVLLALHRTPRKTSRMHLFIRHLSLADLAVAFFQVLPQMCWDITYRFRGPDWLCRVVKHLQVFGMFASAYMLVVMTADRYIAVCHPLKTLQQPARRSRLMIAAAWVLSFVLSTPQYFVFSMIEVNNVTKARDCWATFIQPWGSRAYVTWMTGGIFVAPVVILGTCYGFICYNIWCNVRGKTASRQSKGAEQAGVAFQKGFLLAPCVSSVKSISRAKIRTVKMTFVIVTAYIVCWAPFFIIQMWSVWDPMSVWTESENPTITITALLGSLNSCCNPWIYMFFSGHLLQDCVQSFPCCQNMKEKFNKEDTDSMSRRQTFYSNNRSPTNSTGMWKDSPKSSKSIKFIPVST

Sequence of Vasopressin V2 receptor (P30518 whole entry): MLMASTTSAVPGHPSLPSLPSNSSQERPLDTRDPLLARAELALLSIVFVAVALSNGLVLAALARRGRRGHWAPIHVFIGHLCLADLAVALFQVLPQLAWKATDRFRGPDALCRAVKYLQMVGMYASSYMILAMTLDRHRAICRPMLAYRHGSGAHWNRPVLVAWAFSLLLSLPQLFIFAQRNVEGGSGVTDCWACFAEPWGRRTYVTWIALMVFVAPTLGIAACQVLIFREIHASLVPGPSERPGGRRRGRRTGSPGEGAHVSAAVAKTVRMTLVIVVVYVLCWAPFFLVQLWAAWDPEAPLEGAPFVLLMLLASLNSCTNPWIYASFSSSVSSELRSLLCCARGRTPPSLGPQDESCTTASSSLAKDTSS
Sequence of Vasopressin V1a/V2 (Homo sapiens) (P30518 whole entry, looked up): as the sequence (P30518 whole entry) above
Sequence of Vasopressin V1a/V2 (Homo sapiens) (P37288 whole entry, looked up): as the sequence (P37288 whole entry) above
Sequence of Vasopressin V1a receptor (Rattus norvegicus, UniProt P30560) (P30560 whole entry): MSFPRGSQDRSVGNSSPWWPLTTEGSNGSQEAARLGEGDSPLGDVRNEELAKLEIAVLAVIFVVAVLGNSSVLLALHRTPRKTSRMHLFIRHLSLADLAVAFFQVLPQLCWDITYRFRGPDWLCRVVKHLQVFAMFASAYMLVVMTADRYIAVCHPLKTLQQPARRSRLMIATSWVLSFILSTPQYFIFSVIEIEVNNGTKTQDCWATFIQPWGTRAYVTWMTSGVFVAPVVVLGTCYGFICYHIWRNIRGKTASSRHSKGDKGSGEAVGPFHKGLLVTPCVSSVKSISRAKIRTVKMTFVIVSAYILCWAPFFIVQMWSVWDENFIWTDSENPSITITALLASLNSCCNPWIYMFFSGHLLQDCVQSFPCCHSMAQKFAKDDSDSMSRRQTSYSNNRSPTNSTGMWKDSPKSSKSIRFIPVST

CC[C@H](C)[C@@H]1NC(=O)[C@H](CC2CCCCC2)NC(=O)[C@@H](N)CSSC[C@@H](C(=O)N2CCC[C@H]2C(=O)N[C@@H](CCCNC(C)C)C(=O)NCC(N)=O)NC(=O)[C@H](CC(N)=O)NC(=O)[C@H](CC(N)=O)NC1=O (H-C[Cha]INNCP[Orn(iPr)]G-NH2; disulfide 1-6)
Time (Rattus norvegicus): 4.1 unitless ratio
EC50 (Oxytocin receptor; cho-k1, read-out: EC50): > 10000 nM
EC50 (Oxytocin receptor; read-out: pEC50 (converted)): > 10000 nM
Ratio EC50 (Homo sapiens [1]): 78
EC50 (Vasopressin V1b receptor): 110 nM
Ratio EC50 (Homo sapiens [2]): > 7100
Ratio EC50 [3]: 690
EC50 (Vasopressin V1a receptor [4]): 57 nM
EC50 (Vasopressin V2 receptor): 970 nM
EC50 (Vasopressin V1a receptor [5]): 1.4 nM
